Publication PMC3861893 (Journal of medicinal chemistry, 2012)

Experiments:
[1] = system: antigen-specific CD8+ T cells; test: In vivo cellular immune response assay; design: species or system C57BL/6 (B6) mice; details: for response rate of tetramer positive CD8+ T cells (day 7 = 100%): average, n = 3
How it was run: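 Mice aged 6-8 weeks immunized i.v. with 200 μL of 100 μg Trp1455/9M peptide, 50 μg anti-CD40 mAb (FGK-45.5) and 50 μg TLR2 agonist (test compound, Pam2CSK4 or Pam3CSK4). Submandibular blood taken on days 7, 21 and 34, red cells lysed with ammonium chloride. Stained 40 min on ice with anti-CD8a, PE Trp1455/9M/H-2Db tetramer and anti-MHC II. Tetramer+ CD8+ cells gated by flow cytometry; n=3.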

TLR2 = TLR2 (Homo sapiens, UniProt O60603); test: In cyto europium TRF competition binding assay; details: Ki (summary statement), cell line not specified, summary in discussion
Sequence of TLR2 (O60603 21-784): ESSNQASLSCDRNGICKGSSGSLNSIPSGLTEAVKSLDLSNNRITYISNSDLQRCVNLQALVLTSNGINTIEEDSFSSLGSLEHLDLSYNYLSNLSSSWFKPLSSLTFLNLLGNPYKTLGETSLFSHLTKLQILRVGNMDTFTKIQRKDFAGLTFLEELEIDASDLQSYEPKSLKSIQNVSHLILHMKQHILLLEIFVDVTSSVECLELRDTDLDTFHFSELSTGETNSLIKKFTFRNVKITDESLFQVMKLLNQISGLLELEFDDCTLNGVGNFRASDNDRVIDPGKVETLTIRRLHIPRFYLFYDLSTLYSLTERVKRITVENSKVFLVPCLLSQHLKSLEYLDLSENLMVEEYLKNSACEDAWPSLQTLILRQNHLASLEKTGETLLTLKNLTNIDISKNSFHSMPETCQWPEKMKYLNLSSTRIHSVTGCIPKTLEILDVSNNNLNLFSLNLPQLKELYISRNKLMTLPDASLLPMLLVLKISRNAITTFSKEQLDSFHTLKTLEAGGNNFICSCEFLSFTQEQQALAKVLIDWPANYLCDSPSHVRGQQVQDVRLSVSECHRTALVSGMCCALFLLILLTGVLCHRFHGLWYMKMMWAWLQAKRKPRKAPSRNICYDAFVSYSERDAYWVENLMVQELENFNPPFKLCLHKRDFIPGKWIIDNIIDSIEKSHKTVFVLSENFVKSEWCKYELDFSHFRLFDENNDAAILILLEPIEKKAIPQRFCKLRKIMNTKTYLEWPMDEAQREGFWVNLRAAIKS

Row | SMILES | response rate of tetramer positive CD8+ T cells (day 7 = 100%) ([1]; day 21 post-immunization) [%] | response rate of tetramer positive CD8+ T cells (day 7 = 100%) ([1]; day 34 post-immunization) [%] | signs or symptoms of stress or toxicity in mice ([1]; over the course of the experiment (34 days), 50 μg i.v.) | Ki (TLR2) [nM]
1 | CCCCCCCCCCCCCCCC(=O)OC[C@H](CSC[C@H](NC(=O)COCC(=O)NCCCOCCOCCOCCCNC(C)=O)C(=O)NCC(=O)N[C@H](CO)C(=O)NCCCOCCOCCOCCCNC(=O)COCC(N)=O)OC(=O)CCCCCCCCCCCCCCC [Compound 10] | 25.7 | 12.7 | No signs or symptoms of stress or toxicity were observed | –
2 | CCCCCCCCCCCCCCCC(=O)OC[C@H](CSC[C@H](NC(=O)COCC(=O)NCCCOCCOCCOCCCNC(=O)CCSC1CC(=O)N(CCNC(=O)CCCCCN2C(=CC=C3CCCC(C=CC4=[N+](CCCCS(=O)(=O)O)c5ccc(S(=O)(=O)[O-])cc5C4(C)C)=C3Oc3ccc(S(=O)(=O)O)cc3)C(C)(C)c3cc(S(=O)(=O)O)ccc32)C1=O)C(=O)NCC(=O)N[C@H](CO)C(=O)NCCCOCCOCCOCCCNC(=O)COCC(N)=O)OC(=O)CCCCCCCCCCCCCCC (stereo partly shown) [Compound 13, IRDye800CW-Mpr-PEGO-Dhc(Pam2)-Gly-DSer-PEGO-NH2] | – | – | – | < 100
